Blank lines part the entries; values can stand above or below the compound they belong to. Calls of active or inactive are those of the source. The rule behind the calls is not given here.
Legend:
[1] = test system: DU-145; test: Growth inhibition of human DU145 cells administered after 3 days; format: functional, cell-based; conditions: DU-145, 72 h
Procedure, shortened: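 DU145 in RPMI 1640 with 10% FCS; 1 × 10⁵ cells per well in 24-well plates, compound added 4 h after seeding. After 3 days the adherent sheet was washed twice with PBS and harvested in 0.14 M NaOH, and protein content measured. IC50 is the mean of three experiments.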

[2] = target: Aldehyde dehydrogenase 1 (Saccharomyces cerevisiae); test: Inhibition of ALDH1
[3] = test system: BaF3; test: Induction of apoptosis in mouse BAF3 cells overexpressing bcl2; format: functional, cell-based
[4] = Growth inhibition of human androgen-resistant ME cells after 3 days; format: functional; conditions: 72 h
Procedure, shortened: (§1)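 MOP (androgen-sensitive, LNCaP grown long-term in steroid-deprived medium) and ME (from regrown MOP xenografts under androgen) in RPMI 1640 with 5% charcoal-treated FCS. Seeded 1 × 10⁵ cells per well in 24-well plates, compound added at 4 h, cell count by Coulter counter after 3 days. IC50 is the mean of three experiments.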

[5] = target: T1, Aldehyde dehydrogenase, dimeric NADP-preferring (Homo sapiens) (UniProt P30838); test: Inhibition of ALDH3 in human DU145 cells at 2.5 uM after 3 days; format: cell-based; conditions: DU-145
T1 sequence (whole entry): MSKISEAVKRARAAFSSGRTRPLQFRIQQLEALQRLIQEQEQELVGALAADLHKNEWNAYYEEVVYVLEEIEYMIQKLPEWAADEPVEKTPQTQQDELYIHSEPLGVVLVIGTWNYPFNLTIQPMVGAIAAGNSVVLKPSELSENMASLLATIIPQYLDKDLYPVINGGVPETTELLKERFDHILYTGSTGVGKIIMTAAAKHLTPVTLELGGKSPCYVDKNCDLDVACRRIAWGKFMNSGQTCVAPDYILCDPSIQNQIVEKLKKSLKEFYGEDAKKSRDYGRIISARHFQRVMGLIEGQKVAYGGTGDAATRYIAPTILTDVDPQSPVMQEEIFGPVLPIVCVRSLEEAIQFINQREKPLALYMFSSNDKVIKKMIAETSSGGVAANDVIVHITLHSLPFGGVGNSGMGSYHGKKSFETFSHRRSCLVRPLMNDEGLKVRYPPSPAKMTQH
Procedure, shortened: (§2)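 DU145 treated for 3 days, trypsinised, washed in PBS and lysed in 60 mM sodium phosphate pH 7 with 1% Triton X-100 and 1 mM EDTA, 30 min at 4 °C; lysate spun at 48,000g for 30 min. ALDH1: supernatant in phosphate pH 8.5, 1 mM EDTA, 100 mM KCl, 2.35 mM NAD, propanal substrate. ALDH3: 5 mM benzaldehyde, 2.5 mM NADP, 1 mM pyrazole. Two experiments in duplicate.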

[6] = test system: DU-145; test: Reversal of growth inhibition in human DU145 cells assessed as increase in cell number at 10 uM on day 3 replaced with fresh medium without drug and measured after 8 days; format: functional
Procedure, shortened: (§3)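 Cells were treated for 3 days. The medium was then aspirated, the sheet washed with PBS and fresh drug-free medium added, followed by 5 more days of culture. Growth measured on day 8 as adherent-cell protein and expressed relative to the day-3 protein content of parallel wells. Two experiments in duplicate.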

[7] = target: T2, Aldehyde dehydrogenase 1A1 (Homo sapiens) (UniProt P00352); test: Inhibition of ALDH1 in human DU145 cells at 5 uM after 3 days; format: cell-based; conditions: DU-145; procedure, shortened: as §2
T2 sequence (whole entry): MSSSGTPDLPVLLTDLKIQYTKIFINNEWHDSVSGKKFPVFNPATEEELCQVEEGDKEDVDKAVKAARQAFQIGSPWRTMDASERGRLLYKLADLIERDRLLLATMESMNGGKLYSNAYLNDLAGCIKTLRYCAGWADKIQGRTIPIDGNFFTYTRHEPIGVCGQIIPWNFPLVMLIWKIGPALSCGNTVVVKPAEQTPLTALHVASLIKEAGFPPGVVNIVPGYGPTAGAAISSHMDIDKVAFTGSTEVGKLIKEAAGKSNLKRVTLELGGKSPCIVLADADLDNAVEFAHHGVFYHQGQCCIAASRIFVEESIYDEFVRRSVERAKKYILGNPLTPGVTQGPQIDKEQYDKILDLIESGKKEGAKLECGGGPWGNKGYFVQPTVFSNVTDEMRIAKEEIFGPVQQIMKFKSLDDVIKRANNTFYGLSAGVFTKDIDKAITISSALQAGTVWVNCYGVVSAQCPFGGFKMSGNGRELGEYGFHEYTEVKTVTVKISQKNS

[8] = test system: DU-145; test: Decrease in redox potential in human DU145 cells at 10 uM after 3 days by flow cytometry; format: functional, cell-based
[9] = Growth inhibition of HPEN cells at 10 uM after 3 days; format: cell-based; conditions: human
Procedure, shortened: (§4)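 Cells seeded at 1 × 10⁵ per well in 24-well plates; compound added 4 h post-seeding and left for 3 days. Growth inhibition measured as protein content relative to control. HPENC values are means of three experiments in duplicate; DU145 values are means of five experiments in duplicate.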

[10] = test system: DU-145; test: Growth inhibition of human DU145 cells at 2 uM after 3 days; format: functional; conditions: DU-145, 72 h; procedure, shortened: as §4
[11] = Growth inhibition of HPEN cells at 2 uM after 3 days; format: cell-based; conditions: human; procedure, shortened: as §4
[12] = target: T2, Aldehyde dehydrogenase 1A1 (Homo sapiens); test: Inhibition of ALDH1 in human DU145 cells at 2.5 uM after 3 days; format: cell-based; conditions: DU-145; procedure, shortened: as §2
[13] = Growth inhibition of HPEN cells administered after 3 days; format: cell-based; conditions: Homo sapiens, 72 h
Procedure, shortened: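 HPENC in PrEGM with supplement and 10% FCS; 1 × 10⁵ cells per well in 24-well plates, compound added 4 h after seeding once adhered. After 3 days, growth read as protein content. IC50 is the mean of three experiments.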

[14] = target: T1, Aldehyde dehydrogenase, dimeric NADP-preferring (Homo sapiens); test: Inhibition of ALDH3 in human DU145 cells at 5 uM after 3 days; format: cell-based; conditions: DU-145; procedure, shortened: as §2
[15] = Growth inhibition of HPEN cells at 5 uM after 3 days; format: cell-based; conditions: human; procedure, shortened: as §4
[16] = Growth inhibition of rat JM2 cells; format: functional, cell-based
[17] = test system: DU-145; test: Induction of apoptosis in human DU145 cells assessed as apoptotic cells in flow cytometry region H3 at 10 uM after 3 days by flow cytometry
[18] = test system: DU-145; test: Growth inhibition of human DU145 cells at 5 uM after 3 days; format: functional; conditions: DU-145, 72 h; procedure, shortened: as §4
[19] = test system: DU-145; test: Increase in superoxide anion level in human DU145 cells at 10 uM after 3 days by flow cytometry; format: functional, cell-based
[20] = test system: DU-145; test: Growth inhibition of human DU145 cells at 10 uM after 3 days; format: functional; conditions: DU-145, 72 h; procedure, shortened: as §4
[21] = test system: DU-145; test: Induction of apoptosis in human DU145 cells assessed as apoptotic cells in flow cytometry region H1 at 10 uM after 3 days by flow cytometry
[22] = target: T1, Aldehyde dehydrogenase, dimeric NADP-preferring (Homo sapiens); test: Inhibition of ALDH3 in human DU145 cells at 7.5 uM after 3 days; format: cell-based; conditions: DU-145; procedure, shortened: as §2
[23] = Reversal of growth inhibition in HPEN cells assessed as increase in cell number at 10 uM after 8 days; format: cell-based; conditions: human, 192 h
Procedure, shortened: (§5)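 Cells seeded in six wells and treated from 4 h after seeding. Two wells were left in the original drug-containing medium for a further 5 days. Growth measured on day 8 as protein content of adherent cells and expressed as the day 8/day 3 ratio. EtOH vehicle controls were handled identically. Two experiments in duplicate.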

[24] = test system: DU-145; test: Reversal of growth inhibition in human DU145 cells assessed as increase in cell number at 10 uM after 8 days; format: functional; procedure, shortened: as §5
[25] = Growth inhibition of human androgen-sensitive MOP cells after 3 days; format: functional; conditions: 72 h; procedure, shortened: as §1
[26] = target: T2, Aldehyde dehydrogenase 1A1 (Homo sapiens); test: Inhibition of ALDH1 in human DU145 cells at 7.5 uM after 3 days; format: cell-based; conditions: DU-145; procedure, shortened: as §2
[27] = test system: MRC5; test: Growth inhibition of human MRC5 cells; format: cell-based
[28] = test system: RH7777; test: Growth inhibition of RH7777 cells; format: functional, cell-based; conditions: Rattus norvegicus
[29] = Reversal of growth inhibition in HPEN cells assessed as increase in cell number at 10 uM on day 3 replaced with fresh medium without drug and measured after 8 days; format: cell-based; conditions: human, 192 h; procedure, shortened: as §3

SMILES: CSC(=O)C#CC(C)(C)N1CCCCC1
IC50 [1]: 22 µM

SMILES: CSC(=O)C#CC(C)(C)N
Ki [2]: 280 µM
IC50 [3]: 4 µM

SMILES: CCCN(CCC)C(C)(C)C#CC(=O)SC
IC50 [1]: 12.6 µM

SMILES: CSC(=O)C#CC(C)(C)N1CCSCC1
IC50 [1]: 54 µM

SMILES: CN(C)C(=S)C#CC(C)(C)N1CCOCC1
IC50 [1]: 100 µM

Further compounds by falling IC50 [1], results first:

inhibition [5]: 40%
inhibition [7]: 40%
inhibition [12]: 15%
inhibition [14]: 62%
IC50 [1]: 7.2 µM
inhibition [22]: 100%
inhibition [26]: 78%
SMILES: CSC(=O)C#CC(C)(C)N(C)C
IC50 [4]: 3 µM
Activity [6]: 2.7
Activity [8]: Active
inhibition at 72 h, 10 µM [9]: 60%
inhibition at 2 µM [10]: 6%
inhibition at 72 h, 2 µM [11]: 6%
IC50 [13]: 9.7 µM
inhibition at 72 h, 5 µM [15]: 23%
IC50 [16]: 10 µM
Activity [17]: Active
inhibition at 5 µM [18]: 34%
Activity [19]: Active
inhibition at 10 µM [20]: 78%
Activity [21]: Active
Activity [23]: 0.9
Activity [24]: 2.5
IC50 [25]: 3 µM
IC50 [27]: 8 µM
IC50 [28]: 10 µM
Activity [29]: 2.8

IC50 [1]: 7 µM
SMILES: CSC(=O)C#CC(C)(C)N(Cc1ccccc1)Cc1ccccc1

IC50 [1]: 6.2 µM
SMILES: CSC(=O)C#CC(C)(C)N1Cc2ccccc2C1

Source: ChEMBL document CHEMBL1156669, “Aldehyde dehydrogenase inhibitors: alpha,beta-acetylenic N-substituted aminothiolesters are reversible growth inhibitors of normal epithelial but irreversible apoptogens for cancer epithelial cells from human prostate in culture” (Eur J Med Chem, 2008)
